Measured values reported in ChEMBL document CHEMBL4316595, “Synthesis and structure-activity relationship studies of parthenolide derivatives as potential anti-triple negative breast cancer agents” (Eur J Med Chem, 2019).
Counter-ions that a name gives are not always drawn. Calls of active or inactive are those of the source. The rule behind the calls is not given here.

Tests used:
4T1 [1] = test: Antiproliferative activity against mouse 4T1 cells measured after 72 hrs by MTT assay; assay type: functional, cell-based; details: 4T1, 72 h
Procedure, shortened: (§1)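 MTT antiproliferation assay on human breast cancer lines MDA-MB-231, SUM-159, MCF-7 and Bcap-37 and on mouse 4T1 breast cancer cells. IC50 values were taken from the MTT read-out. Adriamycin served as the positive control.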

MDA-MB-231 [2] = test: Antiproliferative activity against human MDA-MB-231 cells measured after 72 hrs by MTT assay; assay type: functional, cell-based; details: MDA-MB-231, 72 h; procedure, shortened: as §1
NIH3T3 = test: Cytotoxicity against mouse 3T3 cells measured after 72 hrs by MTT assay; assay type: cell-based; details: NIH3T3, 72 h
Procedure, shortened: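 Cytotoxicity was measured by MTT on normal 3T3 mouse embryonic fibroblasts, with IC50 from the MTT read-out.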

[3] = Therapeutic index, ratio of IC50 for mouse 3T3 cells to IC50 for mouse 4T1 cells; assay type: toxicity; details: 3T3 cells and 4T1 cells, read-out: Ratio IC50
MCF7 [4] = test: Antiproliferative activity against human MCF7 cells measured after 72 hrs by MTT assay; assay type: functional, cell-based; details: MCF7, 72 h; procedure, shortened: as §1
MDA-MB-231 [5] = test: Potency index, ratio of parthenolide IC50 to test compound IC50 for human MDA-MB-231 cells; assay type: functional
Bcap37 [6] = test: Antiproliferative activity against human Bcap37 cells measured after 72 hrs by MTT assay; assay type: functional, cell-based; details: Bcap37, 72 h; procedure, shortened: as §1
SUM-159-PT [7] = test: Antiproliferative activity against human SUM159 cells measured after 72 hrs by MTT assay; assay type: functional, cell-based; procedure, shortened: as §1
MDA-MB-231 [8] = test: Antiproliferative activity against human MDA-MB-231 cells co-treated with melampomagnolide B at 1:1 molar ratio measured after 72 hrs by MTT assay; details: MDA-MB-231, 72 h
[9] = molecular target: T1, Serine/threonine-protein kinase Chk1 (Homo sapiens) (UniProt O14757); test: Inhibition of Chk1 phosphorylation in human SUM159 cells at 0.1 to 0.2 uM measured after 48 hrs by Western blot analysis; assay type: cell-based
T1 sequence (whole entry): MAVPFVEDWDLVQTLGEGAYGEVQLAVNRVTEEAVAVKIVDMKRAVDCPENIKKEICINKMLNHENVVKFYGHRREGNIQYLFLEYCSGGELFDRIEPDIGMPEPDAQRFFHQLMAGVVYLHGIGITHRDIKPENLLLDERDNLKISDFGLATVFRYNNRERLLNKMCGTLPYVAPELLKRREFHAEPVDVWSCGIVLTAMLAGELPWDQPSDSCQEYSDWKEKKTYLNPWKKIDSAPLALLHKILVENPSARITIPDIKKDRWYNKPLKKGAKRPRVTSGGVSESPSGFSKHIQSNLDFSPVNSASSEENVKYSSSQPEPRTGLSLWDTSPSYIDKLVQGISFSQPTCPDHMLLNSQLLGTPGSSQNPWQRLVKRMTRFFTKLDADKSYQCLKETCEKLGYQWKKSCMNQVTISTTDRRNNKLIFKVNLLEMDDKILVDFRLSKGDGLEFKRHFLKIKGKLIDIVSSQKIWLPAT

SUM-159-PT [10] = test: Induction of apoptosis in human SUM159 cells assessed as viable cells at 0.5 uM measured after 48 hrs by Annexin-V APC/propidium iodide staining based flow cytometry (reference value: 95.9%); assay type: functional; details: read-out: Activity
Procedure, shortened: (§2)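 SUM-159 cells were exposed at 0, 0.2 and 0.5 µM, then stained with annexin V/PI and analysed by flow cytometry. Early apoptosis was annexin V+/PI−, late apoptosis annexin V+/PI+, and total apoptosis was the sum of the two.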

SUM-159-PT [11] = test: Induction of apoptosis in human SUM159 cells assessed as late apoptotic cells at 0.5 uM measured after 48 hrs by Annexin-V APC/propidium iodide staining based flow cytometry (reference value: 1.45%); assay type: functional; procedure, shortened: as §2
[12] = molecular target: Serine/threonine-protein kinase Chk2 (Homo sapiens) (UniProt O96017); test: Inhibition of Chk2 phosphorylation in human SUM159 cells at 0.1 to 0.2 uM measured after 48 hrs by Western blot analysis; assay type: cell-based
SUM-159-PT [13] = test: Cell cycle arrest in human SUM159 cells assessed as increase in G1-phase accumulation at […] measured after 48 hrs by propidium iodide staining based flow cytometry; assay type: functional
Procedure, shortened: (§3)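 SUM-159 cells were treated for 48 h. Cell cycle distribution (G1, S, G2/M) was measured by flow cytometry and compared with an untreated control group.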

SUM-159-PT [14] = test: Induction of apoptosis in human SUM159 cells assessed as necrotic cells at 0.5 uM measured after 48 hrs by Annexin-V APC/propidium iodide staining based flow cytometry (reference value: 0.152%); assay type: functional; procedure, shortened: as §2
SUM-159-PT [15] = test: Cell cycle arrest in human SUM159 cells assessed as decrease in G2/M-phase accumulation at […] measured after 48 hrs by propidium iodide staining based flow cytometry; assay type: functional; procedure, shortened: as §3
SUM-159-PT [16] = test: Potency index, ratio of parthenolide IC50 to test compound IC50 for human SUM159 cells; assay type: functional
SUM-159-PT [17] = test: Induction of apoptosis in human SUM159 cells assessed as increase in Bim expression measured after 48 hrs by Western blot analysis; assay type: functional, cell-based
SUM-159-PT [18] = test: Induction of apoptosis in human SUM159 cells assessed as increase in Bax expression measured after 48 hrs by Western blot analysis; assay type: functional, cell-based
SUM-159-PT [19] = test: Cell cycle arrest in human SUM159 cells assessed as down regulation of CHK2 expression at 0.1 to 0.2 uM measured after 48 hrs by Western blot analysis; assay type: functional, cell-based
MCF7 [20] = test: Potency index, ratio of parthenolide IC50 to test compound IC50 for human MCF7 cells; assay type: functional
[21] = molecular target: Cyclin-dependent kinase 1 (Homo sapiens) (UniProt P06493); test: Inhibition of CDC2 phosphorylation in human SUM159 cells at 0.1 to 0.2 uM measured after 48 hrs by Western blot analysis; assay type: cell-based
Bcap37 [22] = test: Potency index, ratio of parthenolide IC50 to test compound IC50 for human Bcap37 cells; assay type: functional
SUM-159-PT [23] = test: Induction of apoptosis in human SUM159 cells assessed as increase in cytochrome-C release measured after 48 hrs by Western blot analysis; assay type: functional, cell-based
SUM-159-PT [24] = test: Induction of apoptosis in human SUM159 cells assessed as early apoptotic cells at 0.5 uM measured after 48 hrs by Annexin-V APC/propidium iodide staining based flow cytometry (reference value: 2.5%); assay type: functional; procedure, shortened: as §2
SUM-159-PT [25] = test: Induction of apoptosis in human SUM159 cells assessed as increase in cleaved caspase-9 measured after 48 hrs by Western blot analysis; assay type: functional, cell-based
SUM-159-PT [26] = test: Induction of apoptosis in human SUM159 cells assessed as late apoptotic cells at 0.2 uM measured after 48 hrs by Annexin-V APC/propidium iodide staining based flow cytometry (reference value: 1.45%); assay type: functional; procedure, shortened: as §2
4T1 [27] = test: Potency index, ratio of parthenolide IC50 to test compound IC50 for mouse 4T1 cells; assay type: functional
SUM-159-PT [28] = test: Induction of apoptosis in human SUM159 cells assessed as viable cells at 0.2 uM measured after 48 hrs by Annexin-V APC/propidium iodide staining based flow cytometry (reference value: 95.9%); assay type: functional; details: read-out: Activity; procedure, shortened: as §2
SUM-159-PT [29] = test: Induction of apoptosis in human SUM159 cells assessed as early apoptotic cells at 0.2 uM measured after 48 hrs by Annexin-V APC/propidium iodide staining based flow cytometry (reference value: 2.5%); assay type: functional; procedure, shortened: as §2
SUM-159-PT [30] = test: Induction of apoptosis in human SUM159 cells assessed as necrotic cells at 0.2 uM measured after 48 hrs by Annexin-V APC/propidium iodide staining based flow cytometry (reference value: 0.152%); assay type: functional; procedure, shortened: as §2
SUM-159-PT [31] = test: Cell cycle arrest in human SUM159 cells assessed as decrease in S-phase accumulation measured after 48 hrs by propidium iodide staining based flow cytometry
SUM-159-PT [32] = test: Cell cycle arrest in human SUM159 cells assessed as down regulation of CHK1 expression at 0.1 to 0.2 uM measured after 48 hrs by Western blot analysis; assay type: functional, cell-based
SUM-159-PT [33] = test: Cell cycle arrest in human SUM159 cells assessed as up regulation of P27 expression at 0.1 to 0.2 uM measured after 48 hrs by Western blot analysis; assay type: functional, cell-based

Serine/threonine-protein kinase Chk2 (Homo sapiens), sequence (O96017 whole entry): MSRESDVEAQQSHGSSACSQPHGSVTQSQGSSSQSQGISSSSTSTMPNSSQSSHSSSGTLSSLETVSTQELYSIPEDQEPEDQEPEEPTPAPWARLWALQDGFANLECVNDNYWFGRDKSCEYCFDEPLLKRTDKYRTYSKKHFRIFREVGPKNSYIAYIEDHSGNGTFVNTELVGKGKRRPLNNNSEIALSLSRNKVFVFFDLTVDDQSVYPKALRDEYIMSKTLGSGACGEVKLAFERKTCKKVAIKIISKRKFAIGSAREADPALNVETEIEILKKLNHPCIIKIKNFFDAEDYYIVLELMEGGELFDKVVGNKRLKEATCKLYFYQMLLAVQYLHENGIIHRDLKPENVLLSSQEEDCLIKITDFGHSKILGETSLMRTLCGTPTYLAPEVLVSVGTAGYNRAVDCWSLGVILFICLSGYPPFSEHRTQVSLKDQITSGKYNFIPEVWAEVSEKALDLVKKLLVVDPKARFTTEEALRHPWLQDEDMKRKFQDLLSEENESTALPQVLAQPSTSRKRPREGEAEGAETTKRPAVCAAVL
Cyclin-dependent kinase 1 (Homo sapiens), sequence (P06493 whole entry, looked up): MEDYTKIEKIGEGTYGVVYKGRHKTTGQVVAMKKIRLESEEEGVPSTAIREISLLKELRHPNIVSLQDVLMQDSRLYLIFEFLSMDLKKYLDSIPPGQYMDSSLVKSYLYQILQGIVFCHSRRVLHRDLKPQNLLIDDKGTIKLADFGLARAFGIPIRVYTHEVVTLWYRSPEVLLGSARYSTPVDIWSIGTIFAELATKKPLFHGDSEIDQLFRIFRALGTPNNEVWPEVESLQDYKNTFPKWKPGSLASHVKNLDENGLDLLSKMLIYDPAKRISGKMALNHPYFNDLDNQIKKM

Compound: COc1cccc2c1C(=O)c1c(O)c3c(c(O)c1C2=O)C[C@@](O)(C(=O)CO)C[C@@H]3O[C@H]1C[C@H](N)[C@H](O)[C@H](C)O1 [DOXORUBICIN HYDROCHLORIDE]
- IC50 (4T1 [1]): 800 nM
- IC50 (MDA-MB-231 [2]): 800 nM
- IC50 (NIH3T3): 360 nM
- selectivity ratio [3]: 0.45

Compound: C=C1C(=O)O[C@H]2[C@H]1CC/C(COC(=O)/C=C/c1ccccc1OCC)=C\CC[C@@]1(C)O[C@@H]21
- IC50 (MCF7 [4]): 290 nM
- Ratio IC50 (MDA-MB-231 [5]): 10
- IC50 (4T1 [1]): 180 nM
- IC50 (MDA-MB-231 [2]): 340 nM
- IC50 (Bcap37 [6]): 420 nM
- IC50 (SUM-159-PT [7]): 210 nM

Compound: C=C1C(=O)O[C@H]2[C@H]1CC/C(COC(=O)/C=C/c1ccccc1)=C\CC[C@@]1(C)O[C@@H]21
- Ratio IC50 (MDA-MB-231 [5]): 2
- IC50 (MDA-MB-231 [2]): 1350 nM

Compound: COc1cccc(OC)c1/C=C/C(=O)O
- IC50 (MDA-MB-231 [2]): > 50000 nM
- IC50 (MDA-MB-231 [8]): 3920 nM

Compound: C=C1C(=O)O[C@H]2[C@H]1CC/C(COC(=O)/C=C/c1ccc(OC)cc1OC)=C\CC[C@@]1(C)O[C@@H]21
- IC50 (MCF7 [4]): 890 nM
- IC50 (4T1 [1]): 1410 nM
- IC50 (MDA-MB-231 [2]): 550 nM
- IC50 (Bcap37 [6]): 1150 nM
- IC50 (SUM-159-PT [7]): 800 nM

Compound: C=C1C(=O)O[C@H]2[C@H]1CC/C(COC(=O)/C=C/c1ccccc1OC)=C\CC[C@@]1(C)O[C@@H]21
- IC50 (MCF7 [4]): 420 nM
- IC50 (4T1 [1]): 520 nM
- IC50 (MDA-MB-231 [2]): 460 nM
- IC50 (Bcap37 [6]): 680 nM
- IC50 (SUM-159-PT [7]): 350 nM

Compound: C=C1C(=O)O[C@H]2[C@H]1CC/C(COC(=O)/C=C/c1cc(OC)ccc1OC)=C\CC[C@@]1(C)O[C@@H]21
- IC50 (MCF7 [4]): 260 nM
- Ratio IC50 (MDA-MB-231 [5]): 14
- IC50 (4T1 [1]): 340 nM
- IC50 (MDA-MB-231 [2]): 260 nM
- IC50 (Bcap37 [6]): 550 nM
- IC50 (SUM-159-PT [7]): 260 nM

Compound: C=C1C(=O)O[C@H]2[C@H]1CC/C(COC(=O)/C=C/c1c(OC)cccc1OC)=C\CC[C@@]1(C)O[C@@H]21
- IC50 (MCF7 [4]): 230 nM
- inhibition [9]: Active
- viability at 0.5 µM (SUM-159-PT [10]): 61.3%
- Activity (SUM-159-PT [11]): 6.07%
- inhibition [12]: Active
- Ratio IC50 (MDA-MB-231 [5]): 14
- Activity (SUM-159-PT [13]): Active
- Activity (SUM-159-PT [14]): 2.04%
- Activity (SUM-159-PT [15]): Active
- Ratio IC50 (SUM-159-PT [16]): 11.6 - 18.6
- Activity (SUM-159-PT [17]): Active
- Activity (SUM-159-PT [18]): Active
- IC50 (4T1 [1]): 220 nM
- Activity (SUM-159-PT [19]): Active
- IC50 (MDA-MB-231 [2]): 250 nM
- IC50 (NIH3T3): 8130 nM
- Ratio IC50 (MCF7 [20]): 11.6 - 18.6
- inhibition [21]: Active
- Ratio IC50 (Bcap37 [22]): 11.6 - 18.6
- Activity (SUM-159-PT [23]): Active
- Activity (SUM-159-PT [24]): 30.5%
- Activity (SUM-159-PT [25]): Active
- Activity (SUM-159-PT [26]): 0.79%
- Ratio IC50 (4T1 [27]): 11.6 - 18.6
- viability at 0.2 µM (SUM-159-PT [28]): 96.3%
- Activity (SUM-159-PT [29]): 2.93%
- IC50 (Bcap37 [6]): 270 nM
- Activity (SUM-159-PT [30]): 0.029%
- IC50 (SUM-159-PT [7]): 200 nM
- selectivity ratio [3]: 36.9
- Activity (SUM-159-PT [31]): Active
- Activity (SUM-159-PT [32]): Active
- Activity (SUM-159-PT [33]): Active

Compound: C=C1C(=O)O[C@@H]2C3O[C@]3(C)CC/C=C(\C)CC[C@@H]12 (some centres not stated)
- IC50 (MCF7 [4]): 2680 nM
- viability at 0.5 µM (SUM-159-PT [10]): 96.4%
- Activity (SUM-159-PT [11]): 1.1%
- Activity (SUM-159-PT [14]): 0.049%
- IC50 (4T1 [1]): 4090 nM
- IC50 (MDA-MB-231 [2]): 3480 nM
- Activity (SUM-159-PT [24]): 2.49%
- IC50 (Bcap37 [6]): 4630 nM
- IC50 (SUM-159-PT [7]): 3060 nM
